Consider 3 molecules from ChEMBL document CHEMBL2406936, “Highly oxygenated meroterpenoids from fruiting bodies of the mushroom Tricholoma terreum” (J Nat Prod, 2013).

What all share (assay type): functional, cell-based
One experiment concerns SW480. In words: Cytotoxicity against human SW480 cells after 48 hrs by MTT assay. In outline:
(§1)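 Cells grown in RPMI1640 or DMEM with 10% FBS at 37 °C under 5% CO2. Adherent lines (A-549, MCF-7, SMMC-7721, SW480) were allowed 12 h to attach before dosing. Suspension HL-60 cells were seeded just before dosing at an initial 1 × 10^5 cells/mL. Compounds in DMSO at 0.0625, 0.32, 1.6, 8 and 40 μmol, in triplicate, for 48 h. MTT read-out. Cisplatin and vinorelbine were the positive controls.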
(In general: Tetrazolium dyes change colour on reduction, which living cells bring about.)

In another experiment the test system is MCF7. In words: Cytotoxicity against human MCF7 cells after 48 hrs by MTT assay. In outline: as §1
The next experiment deals with A549. Description: Cytotoxicity against human A549 cells after 48 hrs by MTT assay. In outline:
as §1

For the next experiment, the system named is SMMC-7721. In words: Cytotoxicity against human SMMC7721 cells after 48 hrs by MTT assay. In outline:
as §1

Another experiment deals with HL-60. In words: Cytotoxicity against human HL60 cells after 48 hrs by MTT assay. A digest of the protocol: as §1

Turning to `COc1cc(O)c2c(c1O)C[C@]1(C)O[C@@H]1CC[C@@]1(C)O[C@@H]1C2=O`, the IC50 stood at 14.2 µmol with SW480; 16.1 µmol in the experiment on MCF7; 4.2 µmol with A549; 11.3 µmol in the experiment with SMMC-7721; 4 µmol in the experiment on HL-60.

As for `COc1cc(O)c2c(c1O)C/C(C)=C\CC[C@@]1(C)O[C@@H]1C2=O`, the IC50 is > 40 µmol in the experiment on SW480; 24.6 µmol with MCF7; 16.4 µmol in the experiment with A549; 24.7 µmol in the experiment on SMMC-7721; 5.6 µmol in the experiment on HL-60.

As for `COc1cc(O)c2c(c1O)C/C(C)=C\[C@@H](O)C[C@@]1(C)O[C@@H]1C2=O`, the IC50 in the experiment on SW480 is 21.1 µmol; with MCF7 it was 21 µmol; in the experiment with A549, 6.5 µmol; in the experiment with SMMC-7721, 14.9 µmol; in the experiment on HL-60, 17.8 µmol.
